Screens as filed in PubChem BioAssay.
Hits are enriched below; roughly 2.1% of the tested compounds scored in any of these assays.
RanGTP-Impb inh = inhibitors of RanGTP-importin-beta interaction, primary screen, biochemical, FRET, CFP-Ran, YFP-importin-beta, homogeneous | 300,000 tested, 1.1% active | cell-free CFP-Ran/YFP-importin-beta FRET ratio | inhibition, % (test concentration not listed);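 active means more than half of the replicate wells show a fall in the fluorescence ratio signal beyond about 16%, limit read from the data, passing the limit was not always enough; inconclusive means exactly half of the replicate wells pass the set limit; inactive means fewer than half of replicates pass the limit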;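 further: 0% = DMSO wells and 100% = Ran loaded with GDP instead of GTP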
Runt-SMMHC FRET = Runt domain-CBFb-SMMHC interaction inhibition; Q01196+Q13951; Cerulean-Runt/Venus-CBFb-SMMHC FRET ratio 530/480, 1 h; inhibition, % at 20 µM; 220,000 tested, 0.74% active;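 active means mean inhibition across duplicate retests at 20 µM reaching about 50%, limit read from the data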;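 further: 0% = DMSO wells and 100% = wells with excess untagged CBFb-SMMHC; inhibitors lower the FRET ratio by blocking Runt binding to CBFb-SMMHC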
Target sequence (Q01196 whole entry, looked up, the tested form may be a part): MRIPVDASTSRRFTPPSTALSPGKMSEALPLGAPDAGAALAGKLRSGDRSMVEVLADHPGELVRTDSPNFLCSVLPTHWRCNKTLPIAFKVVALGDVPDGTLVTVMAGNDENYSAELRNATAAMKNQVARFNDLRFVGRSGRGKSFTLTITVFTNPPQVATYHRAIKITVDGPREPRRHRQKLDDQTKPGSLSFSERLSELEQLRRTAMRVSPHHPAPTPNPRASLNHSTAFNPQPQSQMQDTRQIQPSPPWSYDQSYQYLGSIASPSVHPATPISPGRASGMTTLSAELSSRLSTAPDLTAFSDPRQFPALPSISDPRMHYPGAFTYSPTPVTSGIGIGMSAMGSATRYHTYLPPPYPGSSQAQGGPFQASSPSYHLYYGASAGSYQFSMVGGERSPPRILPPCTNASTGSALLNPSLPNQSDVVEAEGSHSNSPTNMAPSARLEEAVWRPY
Target sequence (Q13951 whole entry, looked up, the tested form may be a part): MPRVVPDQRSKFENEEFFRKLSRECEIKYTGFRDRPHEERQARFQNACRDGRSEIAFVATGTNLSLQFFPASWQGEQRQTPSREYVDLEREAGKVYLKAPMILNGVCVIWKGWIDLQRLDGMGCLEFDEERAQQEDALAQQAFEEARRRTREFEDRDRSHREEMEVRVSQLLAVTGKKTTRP
TbHK1 inh = blocks Trypanosoma brucei hexokinase 1 activity. recombinant TbHK1, G6PDH-coupled NADH A340. AID 1430. 220,000 tested, 0.11% active. inhibition, % at 10 µM;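 active means inhibition of 50% or more in the single-dose primary screen; inactive means inhibition below 50%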
p97 inhibitor = human p97 ATPase inhibition; AID 1481; inhibition, % at 8 µM; 220,000 tested, 0.42% active; recombinant p97 ATPase, Kinase-Glo ATP luminescence, 3 h; in the data active means inhibition above about 15%;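 further: 0% = DMSO vehicle and 100% = wells lacking enzyme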
Hck Nef HTS = blocks Nef-activated human Hck kinase; 220,000 tested, 0.68% active; Recombinant Hck-YEEI plus Nef, Z-Lyte FRET kinase assay; inhibition, % at 20 µM; P08631;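 active means Hck-Nef kinase inhibition above about 50%, limit read from the data; inactive means inhibition below that limit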;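 further: 0% = DMSO with Hck plus Nef and 100% = Hck alone without Nef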
Runt-CBFb FRET = Runt domain-CBFb interaction inhibition; Q01196+Q13951; Cerulean-Runt/Venus-CBFb FRET ratio 530/480, 1 h; inhibition, % at 20 µM; 220,000 tested, 0.46% active; AID 1496;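 active means inhibition over about 50% at 20 µM in the single-dose screen, limit read from the data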;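 further: 0% = DMSO wells and 100% = excess unlabeled CBFb competitor control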
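test system = Cerulean-tagged RUNX1 Runt domain (FRET donor) fusion protein | reagent = Venus-CBFb binding partner, 100 nM | incubation = protein complex preformed 1 h, compound exposure 1 h, room temperature, dark | detection = FRET fluorescence | read-out basis = loss of energy transfer signal | controls = 5 µM unlabeled CBFb as full-inhibition high control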
Numbers without * were called inactive; ? = inconclusive; . = no result shown.

SMILES	RanGTP-Impb inh	Runt-SMMHC FRET	TbHK1 inh	p97 inhibitor	Hck Nef HTS	Runt-CBFb FRET
CCN1CCc2c(sc(NC(=S)NC(=O)c3ccc(Cl)cc3)c2C(N)=O)C1	81*	60*	-30	7	-22	119*
CC(C)(C)c1cc(C(=O)NCC(=O)OCC(=O)c2cccc([N+](=O)[O-])c2)cc(C(C)(C)C)c1	32*	-1	29	4	6	-5
Cc1cc2cc(C#N)c(NCCNC(=S)NCCCN3CCOCC3)nc2cc1C	?	88*	-1	-1	14	43
CCOc1ccccc1CN1CCCC(C(=O)Nc2cccc(-n3cccn3)c2)C1 (configuration not stated)	0	.	.	.	.	.
O=C(O)c1cc(-c2ccc(/C=C3\NC(=O)N(c4ccccc4)C3=O)o2)ccc1Cl	4	82*	-12	11	-6	46
Cc1cc(C)c2c(N)c(C(=O)Nc3ncc(C)s3)sc2n1	.	95*	-19	-6	15	65*
COc1ccccc1N(/N=C1\Sc2ccccc2C1=O)C(C)=O	5	-9	-16	15*	25	-5
CC(C)C1Cc2c(sc(NC(=S)NC(=O)c3ccccc3)c2C#N)CO1 (configuration not stated)	?	12	-17	5	2	37
O=C(NCCO)c1ccc2nc(-c3ccco3)c(-c3ccco3)nc2c1	3	-18	8	14	-4	6
CCCCC(=O)Nc1ccc2c(c1)nc(CCN1CCN(C)CC1)n2C	6	1	-10	4	16	-1
CCNC(=O)N1C(CC(=O)OCC)C(=O)NC2CCCCC21 (configuration not stated)	2	3	5	3	0	0
COC(=O)c1ccc(C2C(C#N)=C(C)NC3=C2C(=O)CC(C)(C)C3)cc1 (configuration not stated)	5	81*	-7	6	12	27
COc1cccc(CN2C(=O)c3cccc(N)c3C2=O)c1	?	73*	0	2	5	5
COc1ccc(CCNC2CC(C)N(C)CC2C)cc1OC (configuration not stated)	27*	27	1	-4	-1	20
COCCNC(=O)c1cccc(OC2CCN(Cc3cccc(SC)c3)CC2)c1	-1	.	.	.	.	.
O=c1c2ccccc2[nH]c2ccc(F)cc12	116*	87*	-11	9	71*	3
Cc1ccc(C2C3=C(CC(C)(C)CC3=O)Nc3[nH]c(=S)[nH]c(=O)c32)cc1 (configuration not stated)	.	71*	.	.	.	18
CC(=O)NCCN=C(C)c1sc2ccccc2c1O	54*	60	0	3	0	26
CC1C=CCC2C(=O)N(c3cccc(C(=O)NCc4ccccc4)c3)C(=O)C12 (configuration not stated)	-5	.	.	.	.	.
COc1ccc(CCNC(=O)C2CCN(S(=O)(=O)N3CC(C)CC(C)C3)CC2)cc1OC (configuration not stated)	1	3	53*	-4	2	-3
CCCOc1ccc2c(CC)cc(=O)oc2c1C	1	-2	-10	4	1	-9
CCCCc1ccc(NC(=S)Nc2ccc(Cl)c(S(=O)(=O)N(C)C)c2)cc1	2	7	22	2	7	9
NS(=O)(=O)c1ccc(-c2ccc(/C=C3\C(=O)Nc4ccccc43)o2)cc1	4	.	.	.	.	.
Cc1cc(C)c2c(n1)nn1c(NCCN3CCOCC3)cc(C)nc21	35*	38	-13	2	33	7
COc1ccc(CCOC(=O)c2ccc(N)c([N+](=O)[O-])c2)cc1	1	.	.	.	.	.
SMILES	RanGTP-Impb inh	Runt-SMMHC FRET	TbHK1 inh	p97 inhibitor	Hck Nef HTS	Runt-CBFb FRET
CCN(CC)c1ccc(/C=C(\C#N)C(=O)NCc2ccccc2)cc1	109*	59*	3	-12	5	79*
COc1ccc(S(=O)(=O)NCCc2cn3nc(C)c(C)nc3n2)cc1F	17*	.	.	.	.	.
CCCCn1c(=NC(C)=O)c(C#N)cc2c(=O)n3cccc(C)c3nc21	85*	.	.	.	.	.
CN(C)CCNc1c2c(c(C#N)c3nc4ccccc4n13)CCCC2	-3	62*	-6	9	25	21
NC(=O)c1c(NC(=O)Cc2ccccc2)sc2c1CCN(Cc1ccccc1)C2	134*	.	.	.	.	.
CCOCCCN(C)C1CCN(C(=O)c2oc3ccccc3c2NC(=O)Cc2ccc(F)cc2)CC1	0	.	.	.	.	.
CCOCCCNC(=S)N1CCCN(c2nc3cc(C)ccc3cc2C#N)CC1	4	76*	2	2	20	10
COc1ccc2c(c1)c(=O)oc1c(C)c(OC(C)C(=O)N[C@@H](Cc3c[nH]c4ccc(O)cc34)C(=O)O)ccc12 (some centres not stated)	-3	.	.	.	.	.
CNC(=O)c1cc2c(=O)n3cc(C)ccc3nc2n(C(C)C)c1=N	181*	41	-7	2	171*	11
Cc1ccccc1S(=O)(=O)c1cc(C#N)c(=O)[nH]c1N	6	134*	-6	6	19	87*
CCCCn1c(=NC(=O)c2ccc3c(c2)OCO3)c(C#N)cc2c(=O)n3cccc(C)c3nc21	.	39	-8	0	3	56*
Cc1cccn2c(=O)c3cc(C(=O)N4CCN(C(=O)c5ccco5)CC4)n(C)c3nc12	-2	19	-15	-2	41	4
COc1ccc(COC(=O)c2ccc(C)c(S(=O)(=O)N3CCOCC3)c2)cc1F	0	.	.	.	.	.
C=CCn1c(SCC(=O)N(C)c2c(N)n(Cc3ccccc3)c(=O)[nH]c2=O)nnc1-c1ccccc1OC	-3	.	.	.	.	.
O=C(/C=C/c1ccco1)Nc1cc(Cl)ccc1C(=O)O	3	16	17	6	11	26
N=c1c(S(=O)(=O)c2ccccc2)cc2c(=O)n3ccccc3nc2n1CCN1CCOCC1	.	.	-2	1	24	.
O=C(OCCOc1ccccc1)c1n[nH]c2ccccc12	0	1	2	0	7	-3
O=C1/C(=C\c2ccco2)NC(=S)N1c1ccccc1	0	-13	-10	6	53*	10
COc1ccc(N2CCN(C(=O)Cc3ccc(OC)c(OC)c3)CC2)cc1	-3	.	.	.	.	.
COc1cc2c(cc1OC)CN(Cc1cc(=O)oc3cc(C)c(C)cc13)CC2	?	2	-14	-1	1	-2
CCOc1cccc(/C=N/NC(=O)c2cc(C3CC3)[nH]n2)c1O	1	.	.	.	.	.
Cn1c(C(=O)N2CCc3ccccc3C2)cc2c(=O)n3ccccc3nc21	1	79*	32	2	29	21
CN(C)S(=O)(=O)NCC1CCCN(Cc2ccc(-c3ccccc3)cc2)C1 (configuration not stated)	1	.	.	.	.	.
Cc1ccc(S(=O)(=O)c2cc3ccccc3oc2=O)cc1	?	-26	-5	2	-1	-6
Cc1ccc(CN2C(=O)N/C(=C/c3ccc(-c4ccc(C(=O)O)cc4)o3)C2=O)cc1	?	80*	-13	-3	89*	126*
SMILES	RanGTP-Impb inh	Runt-SMMHC FRET	TbHK1 inh	p97 inhibitor	Hck Nef HTS	Runt-CBFb FRET
O=C(O)CCCC(=O)N1CCN(c2nc(-c3ccccc3Cl)c3cc(Br)ccc3n2)CC1	35*	.	.	.	.	.
COC(=O)c1cccc(NC(=S)NC(C)C)c1	-1	0	-6	4	-5	0
COc1ccc(/C=C2\CCCC3C2=NN(C(=O)CSc2n[nH]c(N)n2)C3c2ccc(OC)cc2)cc1 (configuration not stated)	-5	1	-10	15*	21	-3
O=c1[nH]c2cc3c(cc2cc1CN(CCc1ccccc1)Cc1nnnn1CC1CCCO1)OCO3 (configuration not stated)	-75	62*	-33	2	3	-92
CCn1c(/C=C/c2c(C)[nH]c3ccccc23)nc2ccccc2c1=O	-26	59*	1	3	3	19
O=c1[nH]c(Nc2ccc(F)cc2)cc2ccccc12	54*	15	0	7	8	13
CCOC(=O)CNc1c(-c2ccc(Cl)cc2)nc2cnccn12	33*	60	-8	-2	-15	28
